Assay results as given in publication PMC2141641 (The Journal of Cell Biology, 1997).

Assays:
[1] = test system: CD36–GST fusion protein FP298-439; design: species or system human; conditions: 125I–TSP-1 20 μg/ml; equal to binding in the presence of 5 mM EDTA; n = 5
Procedure, shortened: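 GST–CD36 fusion protein was coated overnight at 4°C at 10 μg/ml in carbonate buffer, pH 9.8 (200–280 ng/well). Wells were washed with TBS-T and blocked with TBS-T/0.5% BSA. 125I–TSP-1 (20 μg/ml; 0.5–1 mCi/mg) in TBS-T was incubated 2 h at 22°C. Wells were washed and bound counts measured by gamma counting. 5 mM EDTA defined nonspecific binding.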

[2] = test system: Bovine adrenal capillary endothelial cells (BCECs); assay: Endothelial cell migration assay, BCECs; assay type: cell-based; conditions: TSP-1 2 nM; fusion protein preincubated 2 h at 4°C; migration 4 h at 37°C
Procedure, shortened: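 Bovine adrenal capillary cells (DME, 10% donor calf serum, 1% endothelial mitogen; passage 15) were starved overnight in DME/0.1% BSA. 3 × 10^4 cells/well were attached 2 h at 37°C to a gelatinized membrane in an inverted Boyden chamber, then reinverted. GST–CD36 fusion proteins were preincubated with 2 nM TSP-1, warmed to room temperature, and added to the top wells. Migration to bFGF ran 4 h at 37°C. Migrated cells/10 high-power fields counted; normalized to bFGF minus background.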

[3] = test system: TSP-1; conditions: ref Pearce et al., 1995; cited from earlier work

- TSP-1 binding to immobilized fusion protein (in words) [1]: only background binding
B1: FP298-439: control fusion protein unable to bind TSP-1 spanning CD36 amino acids 298–439 (protein)
chain: KAFASPVENPDNYCFCTEKIISKNCTSYGVLDISKCKEGRPVYISLPHFLYASPDVSEPIDGLNPNEEEHRTYLDIEPITGFTLQFAKRLQVNLLVKPSEKIQVLKNLKRNYIVPILWLNETGTIGDEKANMFRSQVTGKIN
modifications: left off: GST, end not stated, kept
- block of TSP-1 inhibition of bFGF-induced migration [2]: ineffective
- binding of fusion protein to TSP-1 [3]: unable to bind TSP-1
